1 molecule from ChEMBL document CHEMBL4613249, “Serendipitous Discovery of Leucine and Methionine Depletion Agents during the Search for Polyamine Transport Inhibitors” (J Med Chem, 2020) can be followed below.

A word on the IC50: it is the concentration at which inhibition is half-maximal.

Data set [1] concerns L3.6pl. As to the kind of experiment: Induction of polyamine import in human L3.6PL cells assessed as increase in intracellular Ant-44 uptake by measuring Ant-44 level per protein at 1 measured up to 72 hrs in presence of amine oxidase suppressor aminoguanidine by LCMS analysis (reference value: 2.15 +/- 0.1 nmol/mg). Format: functional.
Data set [2] deals with Large neutral amino acids transporter small subunit 1 (Homo sapiens) (UniProt Q01650). As to the kind of experiment: Inhibition of LAT1-mediated [3H]-leucine uptake in human L3.6PL cells at 2 to 20 uM and 37 degree C measured after 2 mins by scintillation counter method. Format: cell-based.
For data set [3] the target is unchanged. Briefly: Inhibition of LAT1-mediated amino acid transport in human L3.6PL cells assessed as reduction in intracellular methionine level by measuring methionine level per mg protein in cell lysate at 2 uM measured after 72 hrs by LCMS analysis (reference value: 167 +/- 67 pmol/mg). It is filed as cell-based. The essentials: (§1)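 L3.6pl cells (50,000 cells/mL, 10 mL, 1 mM aminoguanidine) were seeded in poly-lysine-treated 9 cm dishes and incubated overnight at 37°C. They were then dosed with compound at 2, 5 or 7 μM from PBS stocks (2, 5, 7 mM) and incubated 72 h. Runs were done in triplicate, with amino acid levels per mg protein.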

In data set [4] the test system is L3.6pl. As to the kind of experiment: Effect on polyamine level in human L3.6PL cells assessed as agmatine level per mg protein in supernatant at 2 uM measured after 72 hrs in presence of amine oxidase suppressor aminoguanidine by LCMS analysis (reference value: 101 pmol/mg). It is filed as functional.
Data set [5] in a line: Selectivity index, ratio of IC50 for cytotoxicity against CHO-MG cells assessed as reduction in cell viability after 48 hrs by MTS assay to IC50 for […] human L3.6PL cells assessed as reduction in cell viability after 48 hrs by MTS assay. The procedure, abridged:
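The ratio is of 48 h IC50 values from MTS growth assays. CHO K1/CHO-MG cells were plated at 1000 cells/well and L3.6pl at 500 cells/well, drug in PBS was added after overnight incubation, and absorbance was read at 490 nm. IC50 is 50% growth versus untreated control; runs were done twice in triplicate.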
(In general: Tetrazolium assays rely on reduction of a dye to a coloured formazan, in cell work by metabolically active cells.)

Data set [6] concerns L3.6pl. As to the kind of experiment: Effect on polyamine level in human L3.6PL cells assessed as spermine level per mg protein in supernatant at 5 uM measured after 72 hrs in presence of amine oxidase suppressor aminoguanidine by LCMS analysis (reference value: 6152 +/- 5596 pmol/mg). Format: functional.
Data set [7] addresses Large neutral amino acids transporter small subunit 1 (Homo sapiens) (UniProt Q01650). As to the kind of experiment: Inhibition of LAT1-mediated amino acid transport in human L3.6PL cells assessed as reduction in intracellular leucine level by measuring leucine level per mg protein in cell lysate at 2 uM measured after 72 hrs by LCMS analysis (reference value: 232 +/- 10 pmol/mg). Format: cell-based. The procedure, abridged: as §1

Data set [8] has the same target. As to the kind of experiment: Induction of LAT1-mediated polyamine efflux in human L3.6PL cells assessed as increase in [3H]leucine efflux at 60 uM measured after 30 mins at 37 degC by scintillation counting method. It is filed as cell-based. The procedure, abridged:
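L3.6pl cells preloaded 5 min at 37°C with 3H-leucine and washed three times with cold HBSS. Compound (60 μM) given alone for 30 min at 37°C. Radioactivity of released 3H-leucine counted in the supernatant. Untreated and 100 μM unlabeled leucine lanes set the efflux range.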

Data set [9] has as its system CHO-K1. Briefly: Cytotoxicity against CHOK1 cells assessed as effect on cell growth at < 7 uM measured after 48 hrs by MTS assay. Format: cell-based, Cricetulus griseus. The note with it: chinese hamster, cho-k1, 48 h.
The test system of data set [10] is CHO-K1. As to the kind of experiment: Induction of polyamine efflux in aminoguanidine pretreated CHOK1 cells assessed as reduction in cell viability measured after 72 hrs in presence of putrescine by MTS assay. As to conditions: chinese hamster, cho-k1, 72 h. It is filed as ADME, cell-based, Cricetulus griseus.
In data set [11] the test system is L3.6pl. As to the kind of experiment: Effect on polyamine level in human L3.6PL cells assessed as ornithine level per mg protein in supernatant at 2 uM measured after 72 hrs in presence of amine oxidase suppressor aminoguanidine by LCMS analysis (reference value: 10588 +/- 3212 pmol/mg). It is filed as functional.
The test system of data set [12] is L3.6pl. As to the kind of experiment: Effect on polyamine level in human L3.6PL cells assessed as agmatine level per mg protein in supernatant at 5 uM measured after 72 hrs in presence of amine oxidase suppressor aminoguanidine by LCMS analysis (reference value: 101 pmol/mg). It is filed as functional.
Data set [13] concerns the target Large neutral amino acids transporter small subunit 1 (Homo sapiens) (UniProt Q01650). As to the kind of experiment: Inhibition of LAT1-mediated [3H]-leucine uptake in human L3.6PL cells at 2 to 7 uM preincubated for 24 hrs at 37 degree C followed by HBBS addition and compound washout and subsequent compound dosing measured after 30 mins by scintillation counter method. It is filed as cell-based. The essentials:
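L3.6pl cells were preincubated 24 h at 37°C with compound, washed and placed in HBSS. Compound was then added back just before ³H-leucine, followed by a 30 min incubation at 37°C. After cold washes, radioactivity was counted and normalized to μg protein.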

The test system of data set [14] is L3.6pl. Briefly: Effect on polyamine level in human L3.6PL cells assessed as acetyl spermine level per mg protein in supernatant at 2 uM measured after 72 hrs in presence of amine oxidase suppressor aminoguanidine by LCMS analysis (reference value: 77 +/- 43 pmol/mg). Format: functional.
In data set [15] the test system is CHO-K1. As to the kind of experiment: Inhibition of polyamine transporter in CHOK1 cells assessed as rescue of 2.4 uM N-(anthracenylmethyl) homospermidine-induced toxicity by measuring cell growth at 7 uM measured after 48 hrs in presence of amine oxidase suppressor aminoguanidine by MTS assay (reference value: 23%). Also noted: scale not given: the % may be the effect or the level left. As to conditions: Cricetulus griseus. Format: cell-based. The essentials:
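CHO K1 cells (1000 cells/well, aminoguanidine 1 mM preincubation) were given a toxic Ant-44 dose (2.4 μM) with candidate compound at 5 or 7 μM. Cells were incubated 48 h at 37°C, and relative growth versus untreated control was read by MTS.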

For data set [16], the system named is L3.6pl. Briefly: Cytotoxicity against human L3.6PL cells assessed as reduction in cell viability at 0.25 to 20 uM measured after 24 to 72 hrs by MTS assay. It is filed as cell-based. The essentials: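 Time course in L3.6pl cells, 500 cells/well, with compound alone for 24, 48 and 72 h exposure at 37°C. Growth by MTS absorbance at 490 nm relative to untreated control.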

Data set [17] has as its system L3.6pl. Briefly: Effect on polyamine level in human L3.6PL cells assessed as putrescine level per mg protein in supernatant at 5 uM measured after 72 hrs in presence of amine oxidase suppressor aminoguanidine by LCMS analysis (reference value: 977 +/- 522 pmol/mg). Format: functional.
For data set [18], the system named is L3.6pl. Briefly: Effect on polyamine level in human L3.6PL cells assessed as decrease in intracellular spermidine level at 7 uM measured after 72 hrs in presence of amine oxidase suppressor aminoguanidine […] relative to control. Format: functional. Also noted: scale not given: the % may be the effect or the level left.
A further data set relates to CHO-MG. Briefly: Cytotoxicity against CHO-MG cells assessed as reduction in cell viability after 48 hrs by MTS assay. The note with it: Cricetulus griseus. It is filed as cell-based. The essentials: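 Cells in RPMI 1640 with 10% FBS, 1% penicillin/streptomycin, 37°C, 5% CO2, with aminoguanidine (1 mM for CHO K1 and CHO-MG, 250 μM for L3.6pl). Plated overnight at 1000 cells/well (CHO lines) or 500 cells/well (L3.6pl). Compound in PBS added, 48 h exposure. Growth read as MTS formazan absorbance at 490 nm. IC50 is the dose giving 50% relative growth versus untreated control. Run twice in triplicate.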

Active and inactive are the calls of the source. The rule behind the calls is not given here.

Chain of Large neutral amino acids transporter small subunit 1 (Homo sapiens) (Q01650 whole entry): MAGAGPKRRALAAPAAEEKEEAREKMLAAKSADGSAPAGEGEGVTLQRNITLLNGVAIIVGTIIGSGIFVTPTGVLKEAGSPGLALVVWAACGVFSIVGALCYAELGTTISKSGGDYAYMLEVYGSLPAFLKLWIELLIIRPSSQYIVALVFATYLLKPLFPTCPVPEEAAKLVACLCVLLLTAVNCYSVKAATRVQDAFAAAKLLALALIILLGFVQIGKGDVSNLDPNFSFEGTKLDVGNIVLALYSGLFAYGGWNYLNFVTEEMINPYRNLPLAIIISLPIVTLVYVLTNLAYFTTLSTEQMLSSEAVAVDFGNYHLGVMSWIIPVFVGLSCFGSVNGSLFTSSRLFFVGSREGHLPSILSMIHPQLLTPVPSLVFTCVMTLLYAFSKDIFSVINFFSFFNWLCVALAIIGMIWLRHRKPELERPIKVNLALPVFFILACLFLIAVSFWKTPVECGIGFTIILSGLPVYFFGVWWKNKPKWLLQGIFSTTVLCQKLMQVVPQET

`CC(C)CCN1CCN([C@@H](CNCc2ccccc2)CC2CCCCC2)C[C@@H]1CC(C)C`: the Activity in the data set with L3.6pl [1] is 2.08 nmol/mg; in data set [3], 226 pmol/mg; in the data set on L3.6pl [4], 297 pmol/mg; in the data set with L3.6pl [6], 2690 pmol/mg; in data set [7], 152 pmol/mg; in the data set with CHO-K1 [9], “Non-Toxic”. The Activity entry with CHO-K1 [10] is “Active”; in the data set with L3.6pl [11], 9249 pmol/mg; in the data set on L3.6pl [12], 485 pmol/mg; with L3.6pl [14] it was 49 pmol/mg; with CHO-K1 [15], 3%; in the data set on L3.6pl [16], “Toxic”. Further, the Activity in the data set on L3.6pl [17] worked out at 2224 pmol/mg; in the data set on L3.6pl [18] it was 50%. Besides, the inhibition entry in data set [2] and in [13] was “inactive” throughout. Moreover, the “Ratio IC50” value in data set [5] is given as 2. For the same molecule, the outcome in data set [8] was Active. In the data set with CHO-MG, the IC50 was 8.93 µM.
